For nine compounds, IC50 and Activity results are on record in ChEMBL document CHEMBL3044585, “Potent in vivo antifungal activity against powdery mildews of pregnane glycosides from the roots of Cynanchum wilfordii” (J Agric Food Chem, 2011).

Usually IC50 stands for the midpoint of a concentration-inhibition curve.

Assay [1] deals with Blumeria hordei. Put plainly: Antifungal activity against Blumeria graminis f. sp. hordei assessed as control of barley powdery mildew treated 1 day before inoculation. Format: functional, organism-based. The essentials:
(§1)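 One-day protective test on barley against powdery mildew: plants treated 1 day before inoculation, with Tween 20 solution alone as the untreated reference. Pots in randomized complete block design, three replicates per treatment, experiment run twice. Infected leaf area (%) scored; % control = 100[(A − B)/A], A = infection on Tween 20-sprayed leaves, B = infection on treated leaves; reported ± standard deviation.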

Assay [2] has as its system Blumeria hordei. Put plainly: Antifungal activity against Blumeria graminis f. sp. hordei assessed as control of barley powdery mildew at 16 ug/mL treated 1 day before inoculation. The class given is functional. The method, boiled down:
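Barley plants in pots treated with sample in Tween 20 solution and inoculated 1 day later (protective assay). Randomized complete block design, three replicates per treatment, experiment run twice. Infected leaf area (%) scored. % control = 100[(A−B)/A], where A is the infection area on leaves sprayed with Tween 20 solution alone; reported ± standard deviation.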

For assay [3], the system named is Blumeria hordei. Put plainly: Antifungal activity against Blumeria graminis f. sp. hordei assessed as control of barley powdery mildew at 63 ug/mL treated 1 day before inoculation. The class given is functional. The method, boiled down: as §1
Assay [4] has as its system Podosphaera macularis. In words: Antifungal activity against Sphaerotheca humuli assessed as diseased fruits in strawberry powdery mildew at 4000 fold dilution (reference value: 62.2%). Format: functional. The method, boiled down:
(§2)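 Commercial greenhouse trial on strawberry cv. Janghee. Plots were 4 m long, with data taken from the middle 3 m. Sprays applied by hand-held sprayer until runoff, three times at 1-week intervals. Before each spray, ripe fruits were harvested and total and diseased fruits counted. Percentage of diseased fruits given as the mean of three replicates; disease-control percentage calculated relative to untreated control.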

Assay [5] concerns Podosphaera macularis. In words: Antifungal activity against Sphaerotheca humuli assessed as control of strawberry powdery mildew at 4000 fold dilution. Format: functional. The method, boiled down: as §2
Where [6] appears, read: Blumeria hordei, read-out: IC50.

Converted amounts (≈) assume the structure as drawn.

Take `CO[C@H]1C[C@H](O[C@H]2[C@@H](OC)C[C@H](O[C@H]3CC[C@@]4(C)C(=CC[C@]5(O)[C@@H]4C[C@@H](OC(=O)/C=C/c4ccccc4)[C@@]4(C)[C@]5(O)CC[C@]4(O)C(C)=O)C3)O[C@@H]2C)O[C@@H](C)[C@H]1O[C@H]1C[C@H](OC)[C@H](O[C@H]2C[C@@H](OC)[C@@H](O[C@@H]3O[C@H](CO)[C@@H](O[C@@H]4O[C@H](CO)[C@@H](O)[C@H](O)[C@H]4O)[C@H](O)[C@H]3O)[C@H](C)O2)[C@@H](C)O1` [WILFOSIDE K1GG]: the IC50 entry in the assay on Blumeria hordei [1] is “Not Active”.

For the compound `CC(=O)c1c(C)cc2cccc(O)c2c1O` [NEPODIN], the 50% inhibitory concentration (IC50) with Blumeria hordei [1] (setting [6]) worked out at 20 µg/mL (≈ 92.5 µM). As to `CO[C@H]1C[C@H](O[C@H]2[C@@H](OC)C[C@H](O[C@H]3CC[C@@]4(C)C(=CC[C@]5(O)[C@@H]4C[C@@H](OC(=O)/C=C(\C)C(C)C)[C@@]4(C)[C@]5(O)CC[C@]4(O)C(C)=O)C3)O[C@@H]2C)O[C@@H](C)[C@H]1O[C@H]1C[C@H](OC)[C@H](O[C@H]2C[C@@H](OC)[C@@H](O)[C@H](C)O2)[C@@H](C)O1` [WILFOSIDE C1N], the values for the Activity with Blumeria hordei [2] and in the assay on Blumeria hordei [3] were 95% and greater than 77%, respectively. Besides, the half-inhibitory concentration (IC50) with Blumeria hordei [1] (setting [6]) stood at 3.24 µg/mL (≈ 3.04 µM). With `CCCOC/C(=N\c1ccc(Cl)cc1C(F)(F)F)n1ccnc1` [TRIFLUMIZOLE], the Activity in the assay with Podosphaera macularis [4] was determined as 7.2%; in the assay on Podosphaera macularis [5], 89%. For the compound `CO[C@H]1C[C@H](O[C@H]2[C@@H](OC)C[C@H](O[C@H]3CC[C@@]4(C)C(=CC[C@]5(O)[C@@H]4C[C@@H](OC(=O)/C=C/c4ccccc4)[C@@]4(C)[C@]5(O)CC[C@]4(O)C(C)=O)C3)O[C@@H]2C)O[C@@H](C)[C@H]1O[C@H]1C[C@H](OC)[C@H](O[C@H]2C[C@@H](OC)[C@@H](O)[C@H](C)O2)[C@@H](C)O1` [WILFOSIDE K1N], the IC50 result in the assay on Blumeria hordei [1] is on record as “Not Active”. Consider `Cc1cc(O)c2c(c1)C(=O)c1cccc(O)c1C2=O` [CHRYSOPHANOL], for which, in the assay with Blumeria hordei [1] (setting [6]), the concentration for half-maximal inhibition (IC50) is 4.7 µg/mL (≈ 18.5 µM). Take `CO[C@H]1C[C@H](O[C@H]2[C@@H](OC)C[C@H](O[C@H]3CC[C@@]4(C)C(=CC[C@]5(O)[C@@H]4C[C@@H](OC(=O)/C=C(\C)C(C)C)[C@@]4(C)[C@]5(O)CC[C@]4(O)C(C)=O)C3)O[C@@H]2C)O[C@@H](C)[C@H]1O[C@H]1C[C@H](OC)[C@H](O[C@H]2C[C@@H](OC)[C@@H](O[C@@H]3O[C@H](CO)[C@@H](O[C@@H]4O[C@H](CO)[C@@H](O)[C@H](O)[C@H]4O)[C@H](O)[C@H]3O)[C@H](C)O2)[C@@H](C)O1` [WILFOSIDE C1GG]: the IC50 with Blumeria hordei [1] (setting [6]) is 28.3 µg/mL (≈ 20.4 µM). The Activity with Blumeria hordei [3] is greater than 77%. As to `NC(=O)OC[C@H](O)[C@@H](O)[C@H](N)C(=O)N[C@H](C(=O)O)[C@H]1O[C@@H](n2cc(CO)c(=O)[nH]c2=O)[C@H](O)[C@@H]1O` [POLYOXIN B], the IC50 in the assay on Blumeria hordei [1] (setting [6]) was 71.4 µg/mL (≈ 141 µM).

As to `CO[C@H]1C[C@H](O[C@H]2[C@@H](OC)C[C@H](O[C@H]3CC[C@@]4(C)C(=CC[C@]5(O)[C@@H]4C[C@@H](OC(=O)/C=C(\C)C(C)C)[C@@]4(C)[C@]5(O)CC[C@]4(O)C(C)=O)C3)O[C@@H]2C)O[C@@H](C)[C@H]1O[C@H]1C[C@H](OC)[C@H](O[C@H]2C[C@@H](OC)[C@@H](O[C@@H]3O[C@H](CO)[C@@H](O)[C@H](O)[C@H]3O)[C@H](C)O2)[C@@H](C)O1` [WILFOSIDE C1G], the Activity in the assay on Blumeria hordei [2] was 78%; with Blumeria hordei [3] it was greater than 77%. For the same compound, the IC50 with Blumeria hordei [1] (setting [6]) came to 12.9 µg/mL (≈ 10.5 µM).
